Data on 13 compounds can be found in ChEMBL document CHEMBL2311304, “Design, synthesis and in vitro and in vivo antitumor activities of novel bivalent β-carbolines” (Eur J Med Chem, 2013).

One test has as its system SK-OV-3. Briefly: Cytotoxicity against human ovary adenocarcinoma SKOV3 cells assessed as reduction in optical density by MTT assay. The class given is functional, cell-based. The following applies: SK-OV-3, Female gonad. In outline:
(§1)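 Cells were cultured in RPMI-1640 with 10% (v/v) fetal calf serum, 100 µg ml-1 penicillin and 100 µg ml-1 streptomycin at 37 °C in humidified 5% CO2. Compounds were dissolved in DMSO, with final DMSO at 2% (v/v) or lower. MTT staining was used, with three replicate wells per point. IC50 is the concentration giving a 50% drop in optical density versus untreated cells.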
(Formazan colour is commonly taken as a measure of viable cells.)
In general, IC50 refers to the point on the concentration scale where inhibition reaches its midpoint. Regarding `c1ccc2c(c1)c1ccncc1n2CCCCCCCCn1c2ccccc2c2ccncc21`, the IC50 turned out to be 33.5 µM.

As to `Brc1cccc2c3ccncc3n(CCCCCCn3c4cnccc4c4cccc(Br)c43)c12`, the IC50 was above 200 µM.

For `CC(C)c1nccc2c3ccccc3n(CCCCCCn3c4ccccc4c4ccnc(C(C)C)c43)c12`, the 50% inhibitory concentration (IC50) is 31.8 µM.

For the compound `COc1ccc2c3ccnc(C)c3n(CCCCCn3c4cc(OC)ccc4c4ccnc(C)c43)c2c1`, the IC50 turned out to be 1.7 µM.

For `COc1ccc2c3ccnc(C)c3n(CCCCCCn3c4cc(OC)ccc4c4ccnc(C)c43)c2c1`, the IC50 came out at 11.7 µM.

As to `CC(C)c1nccc2c3ccccc3n(CCCCCCCCCCn3c4ccccc4c4ccnc(C(C)C)c43)c12`, the half-maximal inhibitory concentration (IC50) was above 200 µM.

Regarding `Cc1nccc2c3ccccc3n(CCCCCCCn3c4ccccc4c4ccnc(C)c43)c12`, the IC50 worked out at 96.8 µM.

Consider `CCCCOc1ccc2c3ccnc(C)c3n(CCCCn3c4cc(OCCCC)ccc4c4ccnc(C)c43)c2c1`, for which the IC50 was 5.5 µM.

Regarding `c1ccc2c(c1)c1ccncc1n2CCCCCCCn1c2ccccc2c2ccncc21`, the IC50 was above 200 µM.

For `c1ccc2c(c1)c1ccnc(-c3ccsc3)c1n2CCCCCCCCn1c2ccccc2c2ccnc(-c3ccsc3)c21`, the IC50 was above 200 µM.

For the compound `Cc1nccc2c3ccccc3n(CCCn3c4ccccc4c4ccnc(C)c43)c12`, the IC50 amounted to 26.4 µM.

As to `CCOC(=O)c1cc2c3ccccc3n(CCCCCn3c4ccccc4c4cc(C(=O)OCC)nc(-c5cccnc5)c43)c2c(-c2cccnc2)n1`, the IC50 is above 200 µM.

Regarding `Cc1nccc2c3ccccc3n(CCCCCCCCCn3c4ccccc4c4ccnc(C)c43)c12`, the IC50 came out at 61.9 µM.

Another test relates to KB. Put plainly: Cytotoxicity against human epidermoid carcinoma of the nasopharynx KB cells assessed as reduction in optical density by MTT assay.
Details: not given
The class given is functional, cell-based. In outline:
as §1
With `c1ccc2c(c1)c1ccncc1n2CCCCCCCCn1c2ccccc2c2ccncc21`, the IC50 was above 200 µM.

For the compound `Brc1cccc2c3ccncc3n(CCCCCCn3c4cnccc4c4cccc(Br)c43)c12`, the IC50 is above 200 µM.

In the case of `CC(C)c1nccc2c3ccccc3n(CCCCCCn3c4ccccc4c4ccnc(C(C)C)c43)c12`, the IC50 is above 200 µM.

In the case of `COc1ccc2c3ccnc(C)c3n(CCCCCn3c4cc(OC)ccc4c4ccnc(C)c43)c2c1`, the 50% inhibitory concentration (IC50) amounted to 5 µM.

For the compound `COc1ccc2c3ccnc(C)c3n(CCCCCCn3c4cc(OC)ccc4c4ccnc(C)c43)c2c1`, the IC50 turned out to be 155 µM.

In the case of `CC(C)c1nccc2c3ccccc3n(CCCCCCCCCCn3c4ccccc4c4ccnc(C(C)C)c43)c12`, the IC50 was above 200 µM.

Take `Cc1nccc2c3ccccc3n(CCCCCCCn3c4ccccc4c4ccnc(C)c43)c12`: the IC50 is above 200 µM.

As to `CCCCOc1ccc2c3ccnc(C)c3n(CCCCn3c4cc(OCCCC)ccc4c4ccnc(C)c43)c2c1`, the IC50 was 6.8 µM.

Consider `c1ccc2c(c1)c1ccncc1n2CCCCCCCn1c2ccccc2c2ccncc21`, for which the IC50 is above 200 µM.

Regarding `c1ccc2c(c1)c1ccnc(-c3ccsc3)c1n2CCCCCCCCn1c2ccccc2c2ccnc(-c3ccsc3)c21`, the IC50 was above 200 µM.

As for `Cc1nccc2c3ccccc3n(CCCn3c4ccccc4c4ccnc(C)c43)c12`, the IC50 is 160 µM.

With `CCOC(=O)c1cc2c3ccccc3n(CCCCCn3c4ccccc4c4cc(C(=O)OCC)nc(-c5cccnc5)c43)c2c(-c2cccnc2)n1`, the IC50 amounted to 15.7 µM.

Consider `Cc1nccc2c3ccccc3n(CCCCCCCCCn3c4ccccc4c4ccnc(C)c43)c12`, for which the concentration for half-maximal inhibition (IC50) is above 200 µM.

A further test deals with 769-P. Briefly: Cytotoxicity against human renal carcinoma 769-P cells assessed as reduction in optical density by MTT assay. The class given is functional, cell-based.
Details: not given
The method, boiled down:
as §1
Turning to `c1ccc2c(c1)c1ccncc1n2CCCCCCCCn1c2ccccc2c2ccncc21`, the IC50 is above 200 µM.

In the case of `Brc1cccc2c3ccncc3n(CCCCCCn3c4cnccc4c4cccc(Br)c43)c12`, the IC50 is above 200 µM.

`CC(C)c1nccc2c3ccccc3n(CCCCCCn3c4ccccc4c4ccnc(C(C)C)c43)c12`: the IC50 amounted to 18.5 µM.

`COc1ccc2c3ccnc(C)c3n(CCCCCn3c4cc(OC)ccc4c4ccnc(C)c43)c2c1`: the IC50 turned out to be 81 µM.

For the compound `COc1ccc2c3ccnc(C)c3n(CCCCCCn3c4cc(OC)ccc4c4ccnc(C)c43)c2c1`, the half-maximal inhibitory concentration (IC50) is above 200 µM.

`CC(C)c1nccc2c3ccccc3n(CCCCCCCCCCn3c4ccccc4c4ccnc(C(C)C)c43)c12`: the IC50 came to 4.6 µM.

`Cc1nccc2c3ccccc3n(CCCCCCCn3c4ccccc4c4ccnc(C)c43)c12`: the half-inhibitory concentration (IC50) is 51.7 µM.

Consider `CCCCOc1ccc2c3ccnc(C)c3n(CCCCn3c4cc(OCCCC)ccc4c4ccnc(C)c43)c2c1`, for which the IC50 was above 200 µM.

Consider `c1ccc2c(c1)c1ccncc1n2CCCCCCCn1c2ccccc2c2ccncc21`, for which the IC50 is 53 µM.

In the case of `c1ccc2c(c1)c1ccnc(-c3ccsc3)c1n2CCCCCCCCn1c2ccccc2c2ccnc(-c3ccsc3)c21`, the IC50 was above 200 µM.

On to `Cc1nccc2c3ccccc3n(CCCn3c4ccccc4c4ccnc(C)c43)c12`, for which the IC50 was determined as 145 µM.

As to `CCOC(=O)c1cc2c3ccccc3n(CCCCCn3c4ccccc4c4cc(C(=O)OCC)nc(-c5cccnc5)c43)c2c(-c2cccnc2)n1`, the IC50 was found to be 132 µM.

On to `Cc1nccc2c3ccccc3n(CCCCCCCCCn3c4ccccc4c4ccnc(C)c43)c12`, for which the IC50 was above 200 µM.

The next test has as its system A-375. Briefly: Cytotoxicity against human malignant melanoma A375 cells assessed as reduction in optical density by MTT assay. The format is functional, cell-based.
Details: not given
The method, boiled down:
as §1
For `c1ccc2c(c1)c1ccncc1n2CCCCCCCCn1c2ccccc2c2ccncc21`, the IC50 was above 200 µM.

Take `Brc1cccc2c3ccncc3n(CCCCCCn3c4cnccc4c4cccc(Br)c43)c12`: the IC50 is above 200 µM.

Regarding `CC(C)c1nccc2c3ccccc3n(CCCCCCn3c4ccccc4c4ccnc(C(C)C)c43)c12`, the IC50 came out at 53.5 µM.

As for `COc1ccc2c3ccnc(C)c3n(CCCCCn3c4cc(OC)ccc4c4ccnc(C)c43)c2c1`, the IC50 was below 1.4 µM.

For `COc1ccc2c3ccnc(C)c3n(CCCCCCn3c4cc(OC)ccc4c4ccnc(C)c43)c2c1`, the IC50 amounted to 35.3 µM.

On to `CC(C)c1nccc2c3ccccc3n(CCCCCCCCCCn3c4ccccc4c4ccnc(C(C)C)c43)c12`, for which the IC50 was determined as 19.6 µM.

Take `Cc1nccc2c3ccccc3n(CCCCCCCn3c4ccccc4c4ccnc(C)c43)c12`: the IC50 was above 200 µM.

On to `CCCCOc1ccc2c3ccnc(C)c3n(CCCCn3c4cc(OCCCC)ccc4c4ccnc(C)c43)c2c1`, for which the IC50 stood at 3.8 µM.

On to `c1ccc2c(c1)c1ccncc1n2CCCCCCCn1c2ccccc2c2ccncc21`, for which the 50% inhibitory concentration (IC50) was above 200 µM.

As for `c1ccc2c(c1)c1ccnc(-c3ccsc3)c1n2CCCCCCCCn1c2ccccc2c2ccnc(-c3ccsc3)c21`, the IC50 came out at 32.1 µM.

Take `Cc1nccc2c3ccccc3n(CCCn3c4ccccc4c4ccnc(C)c43)c12`: the IC50 worked out at 69.5 µM.

As to `CCOC(=O)c1cc2c3ccccc3n(CCCCCn3c4ccccc4c4cc(C(=O)OCC)nc(-c5cccnc5)c43)c2c(-c2cccnc2)n1`, the IC50 came to 13 µM.

`Cc1nccc2c3ccccc3n(CCCCCCCCCn3c4ccccc4c4ccnc(C)c43)c12`: the IC50 was determined as 57.2 µM.

The next test concerns BGC-823. Put plainly: Cytotoxicity against human gastric carcinoma BGC823 cells assessed as reduction in optical density by MTT assay. The format is functional, cell-based.
Details: not given
In outline: as §1
With `c1ccc2c(c1)c1ccncc1n2CCCCCCCCn1c2ccccc2c2ccncc21`, the IC50 is above 200 µM.

As for `Brc1cccc2c3ccncc3n(CCCCCCn3c4cnccc4c4cccc(Br)c43)c12`, the IC50 is above 200 µM.

As for `CC(C)c1nccc2c3ccccc3n(CCCCCCn3c4ccccc4c4ccnc(C(C)C)c43)c12`, the IC50 is above 200 µM.

Take `COc1ccc2c3ccnc(C)c3n(CCCCCn3c4cc(OC)ccc4c4ccnc(C)c43)c2c1`: the IC50 is 58.6 µM.

On to `COc1ccc2c3ccnc(C)c3n(CCCCCCn3c4cc(OC)ccc4c4ccnc(C)c43)c2c1`, for which the IC50 is above 200 µM.

As for `CC(C)c1nccc2c3ccccc3n(CCCCCCCCCCn3c4ccccc4c4ccnc(C(C)C)c43)c12`, the IC50 was above 200 µM.

Regarding `Cc1nccc2c3ccccc3n(CCCCCCCn3c4ccccc4c4ccnc(C)c43)c12`, the IC50 is above 200 µM.

With `CCCCOc1ccc2c3ccnc(C)c3n(CCCCn3c4cc(OCCCC)ccc4c4ccnc(C)c43)c2c1`, the IC50 came to 8.5 µM.

Turning to `c1ccc2c(c1)c1ccncc1n2CCCCCCCn1c2ccccc2c2ccncc21`, the IC50 was above 200 µM.

As to `c1ccc2c(c1)c1ccnc(-c3ccsc3)c1n2CCCCCCCCn1c2ccccc2c2ccnc(-c3ccsc3)c21`, the IC50 is above 200 µM.

On to `Cc1nccc2c3ccccc3n(CCCn3c4ccccc4c4ccnc(C)c43)c12`, for which the IC50 is above 200 µM.

As to `CCOC(=O)c1cc2c3ccccc3n(CCCCCn3c4ccccc4c4cc(C(=O)OCC)nc(-c5cccnc5)c43)c2c(-c2cccnc2)n1`, the IC50 worked out at 24.1 µM.

Consider `Cc1nccc2c3ccccc3n(CCCCCCCCCn3c4ccccc4c4ccnc(C)c43)c12`, for which the IC50 is above 200 µM.
